The text below walks through data of ChEMBL document CHEMBL4396951, “Optimization and anti-inflammatory evaluation of methyl gallate derivatives as a myeloid differentiation protein 2 inhibitor” (Bioorg Med Chem, 2019).

The subject of data set [1] is Peritoneal macrophage. As to the kind of experiment: Antiinflammatory activity in C57BL/6 mouse primary peritoneal macrophages assessed as inhibition of LPS-induced TNFalpha production at 10 uM preincubated for 30 mins followed by LPS stimulation and measured after 24 hrs by sandwich ELISA. It is filed as functional, cell-based. An outline of the steps:
(§1)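 Thioglycollate-elicited mouse peritoneal macrophages in RPMI-1640/10% FBS. Compound pretreatment for 30 min (10 μM for single-point screening, graded concentrations for dose-response), then 0.5 μg/mL LPS for 24 h. TNF-α and IL-6 in culture medium measured by sandwich ELISA and normalized to total protein in cell lysates; n = 3.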

In data set [2] the test system is Peritoneal macrophage. Kind of data set: Antiinflammatory activity in C57BL/6 mouse primary peritoneal macrophages assessed as inhibition of LPS-induced IL-6 production at 10 uM preincubated for 30 mins followed by LPS stimulation and measured after 24 hrs by sandwich ELISA. It is filed as functional, cell-based. An outline of the steps:
as §1

Data set [3] relates to Peritoneal macrophage. Kind of data set: Antiinflammatory activity in C57BL/6 mouse primary peritoneal macrophages assessed as inhibition of LPS-induced TNFalpha production at 10 uM preincubated for 30 mins followed by LPS stimulation and measured after 24 hrs by sandwich ELISA relative to control. It is filed as functional. Particulars: C57BL/6, Peritoneal macrophage. An outline of the steps: as §1
For orientation: An ELISA detects its analyte on a solid surface through an enzyme-linked reagent.

The nature of data set [4]: Stability of compound in pH 7.4 phosphate buffer at 20 uM measured up to 25 mins by UV-VIS spectroscopy. It is filed as physicochemical. Particulars: pH 7.4, 25 min.
The subject of data set [5] is Peritoneal macrophage. As to the kind of experiment: Antiinflammatory activity in C57BL/6 mouse primary peritoneal macrophages assessed as inhibition of LPS-induced TNFalpha production preincubated for 30 mins followed by LPS stimulation and measured after 24 hrs by sandwich ELISA. It is filed as functional, cell-based. Summed up:
as §1

Data set [6] has as its system Peritoneal macrophage. As to the kind of experiment: Antiinflammatory activity in C57BL/6 mouse primary peritoneal macrophages assessed as inhibition of LPS-induced IL-6 production at 10 uM preincubated for 30 mins followed by LPS stimulation and measured after 24 hrs by sandwich ELISA relative to control. In kind it is functional. Particulars: C57BL/6, Peritoneal macrophage. An outline of the steps: as §1

Data set [7] relates to Peritoneal macrophage. Kind of data set: Antiinflammatory activity in C57BL/6 mouse primary peritoneal macrophages assessed as inhibition of LPS-induced IL-6 production preincubated for 30 mins followed by LPS stimulation and measured after 24 hrs by sandwich ELISA. In kind it is functional, cell-based. An outline of the steps: as §1

The structures appear in SMILES notation. Activity calls are given as the source filed them. The rule behind the calls is not given here. Bounds are passed on as bounds.

On to `CC(=O)N1CCc2cc(NC(=O)c3cc(O)c(O)c(O)c3)ccc21`, for which the inhibition result in the data set on Peritoneal macrophage [1] and in the data set with Peritoneal macrophage [2] was “Active” in each case.
Take `COc1cc(CC(=O)Nc2ccc3c(c2)CCC3)cc(OC)c1`: the inhibition result in the data set on Peritoneal macrophage [1] and in the data set on Peritoneal macrophage [2] was “Active” in each case.
For the compound `CCOc1ccc(NC(=O)c2cc(O)c(O)c(O)c2)cc1`, the inhibition result in the data set on Peritoneal macrophage [1] and in the data set on Peritoneal macrophage [2] was “Active” in each case.
Consider `CN1CCN(Cc2ccc(NC(=O)c3cc(O)c(O)c(O)c3)cc2)CC1`, for which the inhibition entry with Peritoneal macrophage [1] and with Peritoneal macrophage [2] was “Active” throughout.
In the case of `O=C(Nc1ccc2c(c1)CCC2)c1ccccc1C(F)(F)F`, the inhibition result in the data set on Peritoneal macrophage [1] and with Peritoneal macrophage [2] was “Active” throughout.
For `CN(C)c1cccc(C(=O)Nc2ccc3c(c2)CCC3)c1`, the inhibition result with Peritoneal macrophage [1] and in the data set on Peritoneal macrophage [2] was “Active” each time.
As to `COc1cc(/C=C/C(=O)Nc2ccc3c(c2)CCC3)cc(OC)c1OC`, the inhibition result in the data set on Peritoneal macrophage [1] and in the data set with Peritoneal macrophage [2] was “Active” throughout.
Consider `O=C(Nc1ccc2c(c1)CCC2)c1cc2ccccc2[nH]1`, for which the inhibition entry in the data set with Peritoneal macrophage [1] and in the data set with Peritoneal macrophage [2] was “Active” each time.
`O=C(NCc1ccccc1)c1cc(O)c(O)c(O)c1`: the inhibition entry in the data set on Peritoneal macrophage [1] and in the data set with Peritoneal macrophage [2] was “Active” each time.
For the compound `COc1ccc(/C=C/C(=O)Nc2ccc3c(c2)CCC3)cc1O`, the inhibition result with Peritoneal macrophage [1] and in the data set with Peritoneal macrophage [2] was “Active” in each case.
On to `O=C(Cc1cccc2ccccc12)Nc1ccc2c(c1)CCC2`, for which the inhibition entry in the data set on Peritoneal macrophage [1] and in the data set on Peritoneal macrophage [2] was “Active” throughout. The inhibition at 10 µM in the data set on Peritoneal macrophage [3] and in the data set with Peritoneal macrophage [6] was greater than 50% throughout. Besides, in data set [4], the Stability entry is “Stable”. Besides, the inhibition result in the data set on Peritoneal macrophage [5] and in the data set on Peritoneal macrophage [7] was “Dose-dependent effect” in each case.
`O=C(CCCc1c[nH]c2ccccc12)Nc1ccc2c(c1)CCC2`: the inhibition entry with Peritoneal macrophage [1] and with Peritoneal macrophage [2] was “Active” each time.
Take `COc1ccc(NC(=O)c2cc(O)c(O)c(O)c2)cc1`: the inhibition entry in the data set with Peritoneal macrophage [1] and in the data set on Peritoneal macrophage [2] was “Active” in each case.
As to `CN(C)c1ccccc1C(=O)Nc1ccc2c(c1)CCC2`, the inhibition result in the data set with Peritoneal macrophage [1] and in the data set with Peritoneal macrophage [2] was “Active” each time. Further, the inhibition at 10 µM in the data set with Peritoneal macrophage [3] and in the data set on Peritoneal macrophage [6] was greater than 50% in each case. In data set [4], the Stability entry is on record as “Stable”. Further, the inhibition result in the data set on Peritoneal macrophage [5] and in the data set with Peritoneal macrophage [7] was “Dose-dependent effect” throughout.
For the compound `O=C(Nc1ccc2c(c1)CCC2)c1c(Cl)cccc1Cl`, the inhibition entry with Peritoneal macrophage [1] and in the data set with Peritoneal macrophage [2] was “Active” in each case.
In the case of `Cc1ccc(C(=O)Nc2ccc3c(c2)CCC3)s1`, the inhibition entry in the data set with Peritoneal macrophage [1] and with Peritoneal macrophage [2] was “Active” throughout.
In the case of `COc1ccccc1CNC(=O)c1cc(O)c(O)c(O)c1`, the inhibition result in the data set on Peritoneal macrophage [1] and with Peritoneal macrophage [2] was “Active” in each case.
In the case of `COc1ccc2cc(C(=O)Nc3ccc4c(c3)CCC4)[nH]c2c1`, the inhibition result in the data set on Peritoneal macrophage [1] and in the data set with Peritoneal macrophage [2] was “Active” throughout. Also, the inhibition at 10 µM in the data set on Peritoneal macrophage [3] and in the data set with Peritoneal macrophage [6] was greater than 50% throughout. Further, the Stability entry in data set [4] was “Stable”. The inhibition result with Peritoneal macrophage [5] and in the data set on Peritoneal macrophage [7] was “Dose-dependent effect” throughout.
Consider `Cc1ncsc1C(=O)Nc1ccc2c(c1)CCC2`, for which the inhibition result in the data set on Peritoneal macrophage [1] and in the data set on Peritoneal macrophage [2] was “Active” each time.
`O=C(/C=C/c1ccccc1C(F)(F)F)Nc1ccc2c(c1)CCC2`: the inhibition result with Peritoneal macrophage [1] and in the data set on Peritoneal macrophage [2] was “Active” each time.
In the case of `O=C(Nc1ccc2cc[nH]c2c1)c1cc(O)c(O)c(O)c1`, the inhibition result in the data set on Peritoneal macrophage [1] and with Peritoneal macrophage [2] was “Active” each time.
As to `O=C(/C=C/c1cccc(OC(F)(F)F)c1)Nc1ccc2c(c1)CCC2`, the inhibition entry with Peritoneal macrophage [1] and with Peritoneal macrophage [2] was “Active” each time.
As to `CN1CCN(c2ccc(NC(=O)c3cc(O)c(O)c(O)c3)cc2)CC1`, the inhibition result in the data set with Peritoneal macrophage [1] and with Peritoneal macrophage [2] was “Active” each time.
Consider `COc1ccc(CNC(=O)c2cc(O)c(O)c(O)c2)cc1OC`, for which the inhibition entry in the data set on Peritoneal macrophage [1] and in the data set on Peritoneal macrophage [2] was “Active” throughout.
Consider `COc1cc(NC(=O)c2cc(O)c(O)c(O)c2)cc(OC)c1`, for which the inhibition result in the data set with Peritoneal macrophage [1] and in the data set with Peritoneal macrophage [2] was “Active” each time.
With `O=C(Nc1ccc2c(c1)CCC2)c1ccc(Cl)c([N+](=O)[O-])c1`, the inhibition entry in the data set with Peritoneal macrophage [1] and with Peritoneal macrophage [2] was “Active” in each case.
For the compound `O=C(Cc1ccc([N+](=O)[O-])cc1[N+](=O)[O-])Nc1ccc2c(c1)CCC2`, the inhibition result in the data set with Peritoneal macrophage [1] and with Peritoneal macrophage [2] was “Active” each time.
On to `COc1ccc(OC)c(/C=C/C(=O)Nc2ccc3c(c2)CCC3)c1`, for which the inhibition result in the data set with Peritoneal macrophage [1] and with Peritoneal macrophage [2] was “Active” each time.
Turning to `CCN(CC)c1ccc(C(=O)Nc2ccc3c(c2)CCC3)cc1`, the inhibition result in the data set with Peritoneal macrophage [1] and in the data set on Peritoneal macrophage [2] was “Active” each time.
`O=C(Nc1ccc(F)cc1)c1cc(O)c(O)c(O)c1`: the inhibition entry in the data set with Peritoneal macrophage [1] and in the data set on Peritoneal macrophage [2] was “Active” throughout.
`O=C(Nc1ccc(N2CCOCC2)cc1)c1cc(O)c(O)c(O)c1`: the inhibition result in the data set on Peritoneal macrophage [1] and in the data set on Peritoneal macrophage [2] was “Active” each time.
Take `CC(=O)Nc1ccc(C(=O)Nc2ccc3c(c2)CCC3)cc1`: the inhibition entry with Peritoneal macrophage [1] and with Peritoneal macrophage [2] was “Active” in each case.
Regarding `COc1cc(/C=C/C(=O)Nc2ccc3c(c2)CCC3)cc(OC)c1O`, the inhibition result with Peritoneal macrophage [1] and in the data set with Peritoneal macrophage [2] was “Active” each time.
For the compound `O=C(Nc1ccc2c(c1)CCC2)c1cc(Cl)nc(Cl)c1`, the inhibition entry with Peritoneal macrophage [1] and in the data set with Peritoneal macrophage [2] was “Active” each time.
For `O=C(Nc1ccccc1)c1cc(O)c(O)c(O)c1`, the inhibition entry in the data set on Peritoneal macrophage [1] and in the data set on Peritoneal macrophage [2] was “Active” throughout.
Take `O=C(Nc1ccc2c(c1)CCC2)c1cccc(N2CCCC2)c1`: the inhibition entry in the data set with Peritoneal macrophage [1] and in the data set on Peritoneal macrophage [2] was “Active” in each case.
Take `COc1ccc(/C=C/C(=O)Nc2ccc3c(c2)CCC3)cc1OC`: the inhibition entry with Peritoneal macrophage [1] and with Peritoneal macrophage [2] was “Active” in each case.
`O=C(Nc1ccc2c(c1)CCC2)c1cccc(N2CCOCC2)c1`: the inhibition result in the data set on Peritoneal macrophage [1] and in the data set on Peritoneal macrophage [2] was “Active” in each case.

The term inhibition denotes the share of the control response that was lost under treatment.
